Measurements as given in ChEMBL document CHEMBL5303300, “EUbOPEN Chemogenomics Library - Multiplex” (2023).
Where “and” joins values, the source holds several entries; their conditions need not be identical. Identical values can stand only once.

Experiments:
U2OS = test: Multiplex assay against U2OS; type: toxicity, cell-based; conditions: human, number of replicates 2
In short: (§1)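 Tubulin, mitochondrial-mass and membrane-permeability phenotypes are per cents of healthy-nucleus cells. Cells were gated by CellPathfinder machine learning into Hoechst high-intensity objects or normal cells, normal cells into healthy, pyknosed or fragmented nuclei, and pyknosed cells into mitotic or apoptotic. Before that, live cells stained at seeding with Hoechst33342, BioTracker Green Microtubule Cytoskeleton Dye, MitoTracker Red and Annexin V Alexa Fluor 680 were imaged on a CQ1 microscope at 37°C and 5% CO2 after compound addition.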

HEK-293T = test: Multiplex assay against HEK293T; type: toxicity, cell-based; conditions: human, number of replicates 2; in short: as §1
[1] = 12 h, 1 µM, compound concentration 1 uM
[2] = 12 h, 10 µM, compound concentration 10 uM
[3] = 24 h, 1 µM, compound concentration 1 uM
[4] = 24 h, 10 µM, compound concentration 10 uM
[5] = 48 h, 1 µM, compound concentration 1 uM
[6] = 48 h, 10 µM, compound concentration 10 uM

## CN(C)C/C=C/C(=O)Nc1cc2c(Nc3ccc(F)c(Cl)c3)ncnc2cc1OC[C@@H]1CCCO1
U2OS; [1]
  Population Apoptotic (%): 66% and 86%
  Population Healthy Nuclei (%): 40% and 79%
  Population Hoechst High Intensity Objects (%): 0%
  Population Membrane Permeable-Phenotype (%): 27% and 24%
  Population Mitochondria Different-Phenotype (%): 9% and 22%
  Population Mitotic Cells (%): 33% and 13%
  Population Normal (%): 100%
  Population Pyknosed Nuclei (%): 22% and 14%
  Population Tubulin-Different-Phenotype (%): 63% and 53%
U2OS; [2]
  Population Apoptotic (%): 76% and 59%
  Population Healthy Nuclei (%): 23% and 66%
  Population Hoechst High Intensity Objects (%): 0%
  Population Membrane Permeable-Phenotype (%): 66% and 25%
  Population Mitochondria Different-Phenotype (%): 50% and 48%
  Population Mitotic Cells (%): 23% and 40%
  Population Normal (%): 100% and 99%
  Population Pyknosed Nuclei (%): 50% and 25%
  Population Tubulin-Different-Phenotype (%): 83% and 97%
U2OS; [3]
  Population Apoptotic (%): 71% and 77%
  Population Healthy Nuclei (%): 42% and 74%
  Population Hoechst High Intensity Objects (%): 0%
  Population Membrane Permeable-Phenotype (%): 14% and 18%
  Population Mitochondria Different-Phenotype (%): 21% and 36%
  Population Mitotic Cells (%): 28% and 22%
  Population Normal (%): 100% and 99%
  Population Pyknosed Nuclei (%): 21% and 20%
  Population Tubulin-Different-Phenotype (%): 35% and 48%
U2OS; [4]
  Population Apoptotic (%): 85% and 65%
  Population Hoechst High Intensity Objects (%): 0% and 1%
  Population Membrane Permeable-Phenotype (%): 100% and 35%
  Population Mitochondria Different-Phenotype (%): 80% and 70%
  Population Mitotic Cells (%): 14% and 34%
  Population Normal (%): 100% and 98%
  Population Pyknosed Nuclei (%): 46% and 37%
  Population Tubulin-Different-Phenotype (%): 100% and 93%
U2OS; [5]
  Population Apoptotic (%): 66% and 88%
  Population Healthy Nuclei (%): 39% and 76%
  Population Hoechst High Intensity Objects (%): 0%
  Population Membrane Permeable-Phenotype (%): 27% and 14%
  Population Mitochondria Different-Phenotype (%): 45% and 26%
  Population Mitotic Cells (%): 33% and 11%
  Population Normal (%): 100%
  Population Pyknosed Nuclei (%): 21% and 18%
  Population Tubulin-Different-Phenotype (%): 63% and 40%
U2OS; [6]
  Population Apoptotic (%): 76% and 90%
  Population Hoechst High Intensity Objects (%): 0% and 2%
  Population Membrane Permeable-Phenotype (%): 100% and 50%
  Population Mitochondria Different-Phenotype (%): 100% and 79%
  Population Mitotic Cells (%): 23% and 10%
  Population Normal (%): 100% and 97%
  Population Pyknosed Nuclei (%): 43% and 56%
  Population Tubulin-Different-Phenotype (%): 100% and 89%
HEK-293T; [1]
  Population Apoptotic (%): 39% and 48%
  Population Fragmented Nuclei (%): 3% and 2%
  Population Healthy Nuclei (%): 83% and 85%
  Population Hoechst High Intensity Objects (%): 7% and 8%
  Population Membrane Permeable-Phenotype (%): 4% and 5%
  Population Mitochondria Different-Phenotype (%): 32% and 29%
  Population Mitotic Cells (%): 60% and 51%
  Population Normal (%): 92% and 91%
  Population Pyknosed Nuclei (%): 13% and 12%
  Population Tubulin-Different-Phenotype (%): 94% and 91%
  Total Cell Count: 593 and 650
HEK-293T; [2]
  Population Apoptotic (%): 72% and 76%
  Population Fragmented Nuclei (%): 2% and 4%
  Population Healthy Nuclei (%): 75% and 78%
  Population Hoechst High Intensity Objects (%): 20% and 28%
  Population Membrane Permeable-Phenotype (%): 2% and 4%
  Population Mitochondria Different-Phenotype (%): 73% and 75%
  Population Mitotic Cells (%): 27% and 23%
  Population Normal (%): 79% and 71%
  Population Pyknosed Nuclei (%): 21% and 17%
  Population Tubulin-Different-Phenotype (%): 60% and 66%
  Total Cell Count: 256 and 344
HEK-293T; [3]
  Population Apoptotic (%): 57% and 51%
  Population Fragmented Nuclei (%): 6% and 5%
  Population Healthy Nuclei (%): 87% and 86%
  Population Hoechst High Intensity Objects (%): 8%
  Population Membrane Permeable-Phenotype (%): 4%
  Population Mitochondria Different-Phenotype (%): 21% and 18%
  Population Mitotic Cells (%): 42% and 48%
  Population Normal (%): 91%
  Population Pyknosed Nuclei (%): 6% and 8%
  Population Tubulin-Different-Phenotype (%): 81% and 83%
  Total Cell Count: 811 and 859
HEK-293T; [4]
  Population Apoptotic (%): 89% and 76%
  Population Fragmented Nuclei (%): 3% and 1%
  Population Healthy Nuclei (%): 62% and 73%
  Population Hoechst High Intensity Objects (%): 25% and 29%
  Population Membrane Permeable-Phenotype (%): 7% and 0%
  Population Mitochondria Different-Phenotype (%): 74% and 79%
  Population Mitotic Cells (%): 10% and 23%
